What was measured:
[1] = molecular target: Ephrin type-A receptor 8 (Homo sapiens) (UniProt P29322); test: Inhibition of wild-type human partial length EPHA8 (Q608 to C920 residues) expressed in Escherichia coli BL21 assessed as residual activity at 1000 nM after 30 mins by Kinomescan method relative to control
[2] = molecular target: Serine/threonine-protein kinase 32B (Homo sapiens) (UniProt Q9NY57); test: Inhibition of wild-type human full length YANK2 (M1 to S414 residues) expressed in Escherichia coli BL21 assessed as residual activity at 1000 nM after 30 mins by Kinomescan method relative to control
[3] = molecular target: Receptor-type tyrosine-protein kinase FLT3 (Homo sapiens) (UniProt P36888); test: Inhibition of wild-type human partial length FLT3 (V592 to Y969 residues) expressed in Escherichia coli BL21 assessed as residual activity at 1000 nM after 30 mins by Kinomescan method relative to control
[4] = molecular target: Eukaryotic translation initiation factor 2-alpha kinase 1 (Homo sapiens) (UniProt Q9BQI3); test: Inhibition of wild-type human partial length EIF2AK1 (Q147 to E603 residues) expressed in HEK293 cells assessed as residual activity at 1000 nM after 30 mins by Kinomescan method relative to control; format: cell-based
[5] = molecular target: Activated CDC42 kinase 1 (Homo sapiens) (UniProt Q07912); test: Inhibition of wild-type human partial length TNK2 (S159 to D474 residues) expressed in Escherichia coli BL21 assessed as residual activity at 1000 nM after 30 mins by Kinomescan method relative to control
[6] = test system: ALK tyrosine kinase receptor (Homo sapiens), Q9UM73 [L1196M]; test: Inhibition of wild-type human partial length ALK L1196M mutant (I1088 to E1409 residues) expressed in HEK293 cells assessed as residual activity at 1000 nM after 30 mins by Kinomescan method relative to control; format: cell-based
[7] = molecular target: Serine/threonine-protein kinase Chk2 (Homo sapiens) (UniProt O96017); test: Inhibition of wild-type human partial length CHEK2 (S253 to E574 residues) expressed in Escherichia coli BL21 assessed as residual activity at 1000 nM after 30 mins by Kinomescan method relative to control
[8] = test system: Tyrosine-protein kinase ABL1 (Homo sapiens), P00519 [H396P]; test: Inhibition of human non-phosphorylated ABL1 H396P mutant (S229 to K512 residues) expressed in HEK293 cells assessed as residual activity at 1000 nM after 30 mins by Kinomescan method relative to control; format: cell-based
In short: (§1)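 KINOMEscan binding panel of 456 kinases, with the test compound at a single concentration of 1 µM. Read-out is Percent Control.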

[9] = test system: Epidermal growth factor receptor (Homo sapiens), P00533 [L861Q]; test: Inhibition of human partial length EGFR L861Q mutant (R669 to V1011 residues) expressed in Escherichia coli BL21 assessed as residual activity at 1000 nM after 30 mins by Kinomescan method relative to control; in short: as §1
[10] = molecular target: Receptor-type tyrosine-protein kinase FLT3 (Homo sapiens) (UniProt P36888); test: Inhibition of wild-type human partial length autoinhibited FLT3 (H564 to Y969 residues) expressed in HEK293 cells assessed as residual activity at 1000 nM after 30 mins by Kinomescan method relative to control; format: cell-based
[11] = molecular target: Cytoplasmic tyrosine-protein kinase BMX (Homo sapiens) (UniProt P51813); test: Inhibition of wild-type human full length BMX (M1 to H675 residues) expressed in Escherichia coli BL21 assessed as residual activity at 1000 nM after 30 mins by Kinomescan method relative to control
In short: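 Single-point screen at a fixed 1 µM, run within a 456-kinase DiscoveRx KINOMEscan panel. Each kinase's read-out is Percent Control, i.e. signal relative to a control without compound. Hits were scored by a Percent Control < 35 cut-off, and an S(35) selectivity score was calculated across the non-mutant kinases.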

[12] = molecular target: Serine/threonine-protein kinase LATS1 (Homo sapiens) (UniProt O95835); test: Inhibition of wild-type human partial length LATS1 (Q678 to V1130 residues) expressed in Escherichia coli BL21 assessed as residual activity at 1000 nM after 30 mins by Kinomescan method relative to control
[13] = molecular target: Calcium/calmodulin-dependent protein kinase type IV (Homo sapiens) (UniProt Q16566); test: Inhibition of wild-type human partial length CAMK4 (A22 to A322 residues) expressed in Escherichia coli BL21 assessed as residual activity at 1000 nM after 30 mins by Kinomescan method relative to control
[14] = molecular target: Serine/threonine-protein kinase D1 (Homo sapiens) (UniProt Q15139); test: Inhibition of wild-type human partial length PRKD1 (G551 to E870 residues) expressed in Escherichia coli BL21 assessed as residual activity at 1000 nM after 30 mins by Kinomescan method relative to control
[15] = test system: Phosphatidylinositol 4,5-bisphosphate 3-kinase catalytic subunit alpha isoform (Homo sapiens), P42336 [E542K]; test: Inhibition of human partial length PIK3CA E542K mutant (R108 to N1068 residues) expressed in HEK293 cells assessed as residual activity at 1000 nM after 30 mins by Kinomescan method relative to control; format: cell-based; in short: as §1
[16] = molecular target: Serine/threonine-protein kinase pim-2 (Homo sapiens) (UniProt Q9P1W9); test: Inhibition of wild-type human partial length PIM2 (M1 to E291 residues) expressed in Escherichia coli BL21 assessed as residual activity at 1000 nM after 30 mins by Kinomescan method relative to control
[17] = molecular target: Serine/threonine-protein kinase PLK1 (Homo sapiens) (UniProt P53350); test: Inhibition of wild-type human partial length PLK1 (A33 to F325 residues) expressed in HEK293 cells assessed as residual activity at 1000 nM after 30 mins by Kinomescan method relative to control; format: cell-based
[18] = molecular target: Dual specificity mitogen-activated protein kinase kinase 7 (Homo sapiens) (UniProt O14733); test: Inhibition of wild-type human full length MKK7 (M1 to R419 residues) expressed in HEK293 cells assessed as residual activity at 1000 nM after 30 mins by Kinomescan method relative to control; format: cell-based
In short: (§2)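 Single-concentration screen at 1 µM across a 456-kinase KINOMEscan panel. The read-out is Percent Control for each kinase.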

[19] = molecular target: Serine/threonine-protein kinase TNNI3K (Homo sapiens) (UniProt Q59H18); test: Inhibition of wild-type human full length TNNI3K (M1 to S835 residues) expressed in Escherichia coli BL21 assessed as residual activity at 1000 nM after 30 mins by Kinomescan method relative to control
[20] = molecular target: LIM domain kinase 2 (Homo sapiens) (UniProt P53671); test: Inhibition of wild-type human full length LIMK2 (M1 to P638 residues) expressed in Escherichia coli BL21 assessed as residual activity at 1000 nM after 30 mins by Kinomescan method relative to control; in short: as §2
[21] = molecular target: Vascular endothelial growth factor receptor 1 (Homo sapiens) (UniProt P17948); test: Inhibition of wild-type human partial length FLT1 (R781 to F1239 residues) expressed in Escherichia coli BL21 assessed as residual activity at 1000 nM after 30 mins by Kinomescan method relative to control

Receptor-type tyrosine-protein kinase FLT3 (Homo sapiens), sequence (P36888 whole entry, the tested form may be a part): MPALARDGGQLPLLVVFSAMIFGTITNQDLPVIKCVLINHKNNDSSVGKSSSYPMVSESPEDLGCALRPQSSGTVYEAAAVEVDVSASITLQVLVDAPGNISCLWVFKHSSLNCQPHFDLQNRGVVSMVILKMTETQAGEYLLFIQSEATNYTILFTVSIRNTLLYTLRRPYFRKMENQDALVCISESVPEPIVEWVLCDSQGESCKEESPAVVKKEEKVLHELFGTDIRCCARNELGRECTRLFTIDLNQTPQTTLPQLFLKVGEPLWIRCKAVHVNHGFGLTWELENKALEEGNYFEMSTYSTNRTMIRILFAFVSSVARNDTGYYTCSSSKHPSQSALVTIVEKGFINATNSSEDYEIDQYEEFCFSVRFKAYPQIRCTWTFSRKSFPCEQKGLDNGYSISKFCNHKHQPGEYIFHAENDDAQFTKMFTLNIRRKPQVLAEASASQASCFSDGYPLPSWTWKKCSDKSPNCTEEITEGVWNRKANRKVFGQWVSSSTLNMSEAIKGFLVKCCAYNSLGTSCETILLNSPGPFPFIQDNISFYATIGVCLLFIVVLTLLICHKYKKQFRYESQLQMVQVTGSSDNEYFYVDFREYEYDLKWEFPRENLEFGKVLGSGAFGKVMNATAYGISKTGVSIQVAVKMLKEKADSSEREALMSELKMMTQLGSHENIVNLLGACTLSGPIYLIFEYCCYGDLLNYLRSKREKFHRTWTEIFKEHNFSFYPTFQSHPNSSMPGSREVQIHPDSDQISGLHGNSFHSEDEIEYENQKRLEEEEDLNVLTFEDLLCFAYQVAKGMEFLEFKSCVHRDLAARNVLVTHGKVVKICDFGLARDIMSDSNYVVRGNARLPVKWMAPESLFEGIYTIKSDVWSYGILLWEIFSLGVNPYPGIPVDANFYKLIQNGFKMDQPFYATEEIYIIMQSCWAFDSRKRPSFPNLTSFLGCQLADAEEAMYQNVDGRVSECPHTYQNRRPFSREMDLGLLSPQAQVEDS
Calcium/calmodulin-dependent protein kinase type IV (Homo sapiens), sequence (Q16566 whole entry, the tested form may be a part): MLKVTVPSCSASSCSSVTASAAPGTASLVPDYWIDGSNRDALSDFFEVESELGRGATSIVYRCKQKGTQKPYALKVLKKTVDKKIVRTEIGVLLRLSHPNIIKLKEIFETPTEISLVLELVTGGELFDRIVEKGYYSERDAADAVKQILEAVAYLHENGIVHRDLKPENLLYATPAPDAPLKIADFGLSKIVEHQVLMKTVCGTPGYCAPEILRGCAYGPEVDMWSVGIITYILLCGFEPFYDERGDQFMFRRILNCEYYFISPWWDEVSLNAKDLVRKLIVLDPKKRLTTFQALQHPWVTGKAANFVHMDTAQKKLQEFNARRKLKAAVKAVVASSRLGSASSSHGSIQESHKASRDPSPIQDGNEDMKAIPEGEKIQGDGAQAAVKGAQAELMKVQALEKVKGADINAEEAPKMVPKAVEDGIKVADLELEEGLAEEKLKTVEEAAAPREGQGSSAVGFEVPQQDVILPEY
Serine/threonine-protein kinase LATS1 (Homo sapiens), sequence (O95835 whole entry, the tested form may be a part): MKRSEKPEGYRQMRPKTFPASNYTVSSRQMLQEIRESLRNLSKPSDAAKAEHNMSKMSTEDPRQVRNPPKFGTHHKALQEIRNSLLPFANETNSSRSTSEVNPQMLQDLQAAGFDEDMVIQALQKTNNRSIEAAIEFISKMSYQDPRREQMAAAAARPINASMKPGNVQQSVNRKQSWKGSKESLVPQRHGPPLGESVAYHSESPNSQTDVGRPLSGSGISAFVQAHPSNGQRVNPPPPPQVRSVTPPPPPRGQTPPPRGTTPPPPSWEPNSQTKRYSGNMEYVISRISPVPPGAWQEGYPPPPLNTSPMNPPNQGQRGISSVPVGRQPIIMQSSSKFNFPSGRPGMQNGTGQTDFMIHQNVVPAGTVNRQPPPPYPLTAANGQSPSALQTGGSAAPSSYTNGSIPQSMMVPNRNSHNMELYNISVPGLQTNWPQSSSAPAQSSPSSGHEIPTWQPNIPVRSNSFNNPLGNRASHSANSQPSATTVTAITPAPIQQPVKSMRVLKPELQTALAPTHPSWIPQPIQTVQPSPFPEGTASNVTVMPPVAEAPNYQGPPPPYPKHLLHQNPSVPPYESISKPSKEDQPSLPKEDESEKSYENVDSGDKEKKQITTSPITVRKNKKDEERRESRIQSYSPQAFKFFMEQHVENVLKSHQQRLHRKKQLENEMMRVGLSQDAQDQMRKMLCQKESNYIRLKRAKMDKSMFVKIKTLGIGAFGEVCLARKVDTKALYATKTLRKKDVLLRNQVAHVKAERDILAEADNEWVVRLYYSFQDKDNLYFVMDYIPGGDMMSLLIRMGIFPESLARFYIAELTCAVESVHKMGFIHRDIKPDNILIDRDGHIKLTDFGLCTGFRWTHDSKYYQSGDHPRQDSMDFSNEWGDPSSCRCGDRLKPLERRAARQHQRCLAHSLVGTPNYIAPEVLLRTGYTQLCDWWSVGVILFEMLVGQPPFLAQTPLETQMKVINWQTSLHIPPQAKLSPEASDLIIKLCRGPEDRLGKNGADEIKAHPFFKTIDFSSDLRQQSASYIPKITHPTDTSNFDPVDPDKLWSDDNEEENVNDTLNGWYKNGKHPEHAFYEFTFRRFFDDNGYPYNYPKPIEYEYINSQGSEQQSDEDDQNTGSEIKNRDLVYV
Serine/threonine-protein kinase TNNI3K (Homo sapiens), sequence (Q59H18 whole entry, the tested form may be a part): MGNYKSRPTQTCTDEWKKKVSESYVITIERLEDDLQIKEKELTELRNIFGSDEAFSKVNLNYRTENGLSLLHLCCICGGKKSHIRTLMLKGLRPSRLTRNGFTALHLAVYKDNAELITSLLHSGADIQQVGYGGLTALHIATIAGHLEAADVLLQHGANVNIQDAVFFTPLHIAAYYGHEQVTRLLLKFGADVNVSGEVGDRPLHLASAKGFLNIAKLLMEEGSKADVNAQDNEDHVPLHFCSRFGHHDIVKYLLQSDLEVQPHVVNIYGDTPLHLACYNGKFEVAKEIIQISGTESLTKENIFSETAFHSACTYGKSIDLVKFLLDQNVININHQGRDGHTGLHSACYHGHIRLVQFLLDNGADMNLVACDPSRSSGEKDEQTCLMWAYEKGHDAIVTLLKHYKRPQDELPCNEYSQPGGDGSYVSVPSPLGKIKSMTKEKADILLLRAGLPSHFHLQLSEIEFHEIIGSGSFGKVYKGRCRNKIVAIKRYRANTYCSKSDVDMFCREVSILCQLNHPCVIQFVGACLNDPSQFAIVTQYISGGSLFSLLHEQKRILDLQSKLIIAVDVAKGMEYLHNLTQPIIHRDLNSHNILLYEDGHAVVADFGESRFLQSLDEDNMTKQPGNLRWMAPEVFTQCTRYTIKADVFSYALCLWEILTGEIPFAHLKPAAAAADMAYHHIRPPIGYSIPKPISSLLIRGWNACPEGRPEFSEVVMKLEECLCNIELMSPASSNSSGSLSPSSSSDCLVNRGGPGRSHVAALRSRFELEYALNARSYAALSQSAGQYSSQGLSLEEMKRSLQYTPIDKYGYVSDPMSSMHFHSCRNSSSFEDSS
Serine/threonine-protein kinase Chk2 (Homo sapiens), sequence (O96017 whole entry, the tested form may be a part): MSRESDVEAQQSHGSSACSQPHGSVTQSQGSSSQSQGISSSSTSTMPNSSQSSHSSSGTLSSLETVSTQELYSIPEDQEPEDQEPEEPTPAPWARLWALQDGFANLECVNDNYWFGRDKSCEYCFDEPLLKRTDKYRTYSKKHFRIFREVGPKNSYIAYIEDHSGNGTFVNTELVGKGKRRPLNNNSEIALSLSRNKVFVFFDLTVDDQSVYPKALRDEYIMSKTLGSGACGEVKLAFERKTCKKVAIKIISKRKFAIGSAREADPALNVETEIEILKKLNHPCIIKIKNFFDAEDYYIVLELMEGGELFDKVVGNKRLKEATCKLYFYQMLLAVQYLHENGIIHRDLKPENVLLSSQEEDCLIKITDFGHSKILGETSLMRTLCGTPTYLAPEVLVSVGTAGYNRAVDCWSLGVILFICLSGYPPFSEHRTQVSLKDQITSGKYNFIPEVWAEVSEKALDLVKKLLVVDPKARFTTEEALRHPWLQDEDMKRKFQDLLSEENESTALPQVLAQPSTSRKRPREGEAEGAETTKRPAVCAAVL
LIM domain kinase 2 (Homo sapiens), sequence (P53671 whole entry, looked up, the tested form may be a part): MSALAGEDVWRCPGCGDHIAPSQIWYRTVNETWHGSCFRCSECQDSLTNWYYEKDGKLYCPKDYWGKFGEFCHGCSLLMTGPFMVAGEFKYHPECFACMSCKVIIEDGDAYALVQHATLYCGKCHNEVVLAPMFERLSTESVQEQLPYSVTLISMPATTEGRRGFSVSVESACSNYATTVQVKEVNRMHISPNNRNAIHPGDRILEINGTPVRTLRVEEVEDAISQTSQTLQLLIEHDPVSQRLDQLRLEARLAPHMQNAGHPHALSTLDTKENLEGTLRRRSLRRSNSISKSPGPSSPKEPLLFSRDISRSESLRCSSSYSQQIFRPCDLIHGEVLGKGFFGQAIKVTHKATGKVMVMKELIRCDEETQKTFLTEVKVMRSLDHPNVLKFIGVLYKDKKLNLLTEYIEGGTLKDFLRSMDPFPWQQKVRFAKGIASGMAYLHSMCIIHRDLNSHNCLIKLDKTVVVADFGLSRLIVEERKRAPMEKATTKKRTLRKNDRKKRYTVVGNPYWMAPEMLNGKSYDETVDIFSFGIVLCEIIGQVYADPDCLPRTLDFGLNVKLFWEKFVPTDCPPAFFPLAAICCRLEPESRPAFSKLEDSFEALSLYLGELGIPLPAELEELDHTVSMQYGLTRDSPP
Serine/threonine-protein kinase pim-2 (Homo sapiens), sequence (Q9P1W9 whole entry, looked up, the tested form may be a part): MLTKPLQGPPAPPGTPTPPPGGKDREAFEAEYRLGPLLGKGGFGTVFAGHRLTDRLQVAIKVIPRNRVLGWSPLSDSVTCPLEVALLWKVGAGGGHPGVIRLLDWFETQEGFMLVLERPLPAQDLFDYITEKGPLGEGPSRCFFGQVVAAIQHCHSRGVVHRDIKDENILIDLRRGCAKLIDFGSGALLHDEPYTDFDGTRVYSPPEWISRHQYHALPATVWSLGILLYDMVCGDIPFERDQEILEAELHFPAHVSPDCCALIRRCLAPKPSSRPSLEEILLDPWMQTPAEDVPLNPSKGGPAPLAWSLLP

Compound `COc1cc(OC)c(Cl)c(N2Cc3cnc(Nc4ccc(F)cc4)nc3N(C3CCN(C(=O)/C=C/CN(C)C)CC3)C2=O)c1Cl` has an Activity [1] of 100%, an Activity [2] of 83% and an Activity [3] of 96%. The Activity [4] was 100%, the Activity [5] was 100% and the Activity [6] was 92%. For the same compound, the Activity [7] was 100%, the Activity [8] was 31% and the Activity [9] was 87%. It also gave an Activity [10] of 100%, an Activity [11] of 99% and an Activity [12] of 100%. For the same compound, the Activity [13] was 96%, the Activity [14] was 73% and the Activity [15] was 86%. It also gave an Activity [16] of 83%, an Activity [17] of 100% and an Activity [18] of 100%. It also gave an Activity [19] of 100%, an Activity [20] of 100% and an Activity [21] of 5.6%.

Reference: ChEMBL document CHEMBL4043093, “2-Oxo-3, 4-dihydropyrimido[4, 5-d]pyrimidinyl derivatives as new irreversible pan fibroblast growth factor receptor (FGFR) inhibitors” (Eur J Med Chem, 2017)
